Data: paper PMC7004511 (Cancer Science, 2020)
“Also recorded” adds a separate entry of the source. Where two headings read alike, the source gives them in different places.

Tests used:
[1] = Pharmacokinetics of gefitinib in plasma; assay type: in vivo, human
[2] = Phase I dose escalation; assay type: in vivo, human
[3] = Pharmacokinetics of vorinostat in serum; assay type: in vivo, human; details: for AUC(0-t): AUC last
Outline: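 Patients with EGFR-mutated (exon 19 deletion or L858R) NSCLC carrying the BIM deletion polymorphism received oral vorinostat once daily on days 1-7 (200, 300 or 400 mg) with oral gefitinib 250 mg once daily, in 14-day cycles. Vorinostat was quantified in serum. Tmax is given as a median, and t1/2 and Cmax as mean ± SD per dose level.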

[4] = system: acetylated histone H3 (Lys27); experiment: Pharmacodynamics: western blotting of PBMC protein, acetylated histone H3; assay type: in vivo, human
[5] = system: BIM deletion polymorphism‐positive EGFR‐mutated NSCLC cell lines (PC‐3); details: cited from earlier work
[6] = system: proapoptotic BIM protein (BIMEL); experiment: Pharmacodynamics: western blotting of PBMC protein, BIMEL; assay type: in vivo, human
[7] = system: T790M‐positive EGFR‐mutated NSCLC cells; details: in vitro; cited from earlier work
[8] = biweekly, plus erlotinib 150 mg daily or gefitinib 250 mg daily; cited from earlier work
[9] = human, po, 200 mg, mean (SD), vorinostat Level 1 (200 mg) oral, n=3
[10] = human, po, 200 mg, median (range), vorinostat Level 1 (200 mg) oral, n=3
[11] = 4 h after dose on day 2 of cycle 1, all levels

Compound: COc1cc2ncnc(Nc3ccc(F)c(Cl)c3)c2cc1OCCCN1CCOCC1 [Gefitinib]
- Median T max of gefitinib ([1]; gefitinib 250 mg, vorinostat 200 mg group): 4 h
- Recommended phase II dose (RP2D) of gefitinib ([2]; daily, with vorinostat 400 mg/day biweekly): 250 mg

Compound: O=C(CCCCCCC(=O)Nc1ccccc1)NO [Vorinostat, suberoylanilide hydroxamic acid]
- half-life ([3]; human, po, 200 mg): 216 min
- AUC(0-inf) [3, 9]: 2.43 µM·h
- AUC(0-inf) [3, 10]: 2.83 µM·h
- AUC(0-t) [3, 9]: 2.34 µM·h
- AUC(0-t) [3, 10]: 2.72 µM·h
- Cmax ([3]; human, po, 200 mg, C max, mean (SD), vorinostat Level 1 (200 mg) oral, n=3): 602 nM
- Tmax ([3]; human, po, 300 mg): 3.3 h
- Tmax ([3]; human, po, 400 mg): 3.5 h
- half-life ([3]; human, po, 400 mg): 126 min
- Cmax ([3]; read-out: C max, median (range), vorinostat Level 1 (200 mg) oral, n=3): 615 nM
- Cmax ([3]; read-out: C max, median (range), vorinostat Level 3 (400 mg) oral, n=6): 944 nM
- T max, median (range) ([3]; vorinostat Level 1 (200 mg) oral, n=3): 2.0 (1.1‐4.0) h
- T max, median (range) ([3]; vorinostat Level 3 (400 mg) oral, n=6): 4.0 (0.9‐4.1) h
- Patients with increased acetylated histone H3 protein expression [4, 11]: 10/11
- Patients with increased acetylated histone H3 protein expression ([4]; all levels): 91%
- Patients with increased acetylated histone H3 protein expression ([4]; level 1 (200 mg)): 3/3
- Patients with increased acetylated histone H3 protein expression ([4]; level 2 (300 mg)): 3/3
- Patients with increased acetylated histone H3 protein expression ([4]; level 3 (400 mg)): 4/5
- Resensitization of cells to EGFR-TKI by addition of vorinostat [5]: could resensitize these cells to EGFR‐TKI
- Effect of vorinostat on the pharmacokinetics of gefitinib ([1]; vorinostat 200, 300, 400 mg groups compared): unlikely to affect the pharmacokinetics of gefitinib; also recorded: did not affect the dynamics of gefitinib
- Patients with increased proapoptotic BIM protein (BIMEL) expression [6, 11]: 5/11
- Patients with increased proapoptotic BIM protein (BIMEL) expression ([6]; 4 h after dose on day 2 of cycle 1, all levels, listed as vorinostat): five of 11
- Patients with increased proapoptotic BIM protein (BIMEL) expression ([6]; all levels): 45.5%
- Patients with increased proapoptotic BIM protein (BIMEL) expression ([6]; level 1 (200 mg)): 1/3
- Patients with increased proapoptotic BIM protein (BIMEL) expression ([6]; level 2 (300 mg)): 3/3
- Patients with increased proapoptotic BIM protein (BIMEL) expression ([6]; level 3 (400 mg)): 1/5
- Recommended phase II dose (RP2D) of vorinostat ([2]; biweekly, combined with gefitinib 250 mg daily): 400 mg/day
- Recommended phase II dose (RP2D) of vorinostat ([2]; combined with gefitinib): 400 mg
- Sensitization of cells to gefitinib [7]: did not sensitize T790M‐positive EGFR‐mutated NSCLC cells to gefitinib
- Recommended dose of vorinostat [8]: 400 mg/day

Compound: C=CC(=O)Nc1cc(Nc2nccc(-c3cn(C)c4ccccc34)n2)c(OC)cc1N(C)CCN(C)C [osimertinib]
- Sensitivity to osimertinib-induced apoptosis [5]: resistant to osimertinib‐induced apoptosis
